pKi: −log10 of the molar value.
Columns and labels:
[1] = target: T1, Amine oxidase [flavin-containing] B (Bos taurus, UniProt P56560); assay: Kinetic parameter for the time dependent inhibition of Bovine liver Monoamine Oxidase B at 25 degrees C (pH= 7.4).; details: cattle; for kinact: read-out: k2 (converted)
T1 sequence (P56560 whole entry): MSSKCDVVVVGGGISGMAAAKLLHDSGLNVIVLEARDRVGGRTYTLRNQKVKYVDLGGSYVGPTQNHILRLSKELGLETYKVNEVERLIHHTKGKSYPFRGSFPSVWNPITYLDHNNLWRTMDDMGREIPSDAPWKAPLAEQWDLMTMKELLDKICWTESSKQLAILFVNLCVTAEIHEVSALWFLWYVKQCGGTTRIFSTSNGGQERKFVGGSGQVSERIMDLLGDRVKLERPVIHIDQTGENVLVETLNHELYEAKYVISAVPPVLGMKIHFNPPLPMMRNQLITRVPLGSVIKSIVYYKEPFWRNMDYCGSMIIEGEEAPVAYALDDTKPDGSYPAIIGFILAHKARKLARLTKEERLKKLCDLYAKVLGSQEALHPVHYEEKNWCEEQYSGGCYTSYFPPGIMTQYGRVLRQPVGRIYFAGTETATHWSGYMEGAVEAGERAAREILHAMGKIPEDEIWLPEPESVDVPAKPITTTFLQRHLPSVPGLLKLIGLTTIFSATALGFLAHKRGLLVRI
Summary of the method: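 Purified beef liver mitochondrial MAO (0.02 unit) was preincubated at 25 °C in 50 mM potassium phosphate, pH 7.4, with allenic amine (1 µM-10 mM). Aliquots taken over time were assayed in duplicate for residual activity against benzylamine at 250 nm. kobsd came from nonlinear fit to E = E0 exp(-kobsd t) + E∞, and k2 and Ki by Kitz-Wilson analysis. For slow inactivators, k2 came from kobsd at one concentration plus a separately measured competitive Ki.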

[2] = target: T1, Amine oxidase [flavin-containing] B; assay: In vitro inhibition of bovine monoamine oxidase B.
Summary of the method: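 Beef liver mitochondrial MAO was purified and assayed spectrophotometrically in 67 mM potassium phosphate, pH 7.2, at 25 °C. MAO (0.002 unit) was run with benzylamine hydrochloride (100, 200, 300 or 400 µM) and inhibitor at various concentrations. Initial rates of benzaldehyde formation were read at 250 nm, four replicates per combination, and competitive Ki was fitted from the initial rates.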

[3] = target: T1, Amine oxidase [flavin-containing] B; assay: Inhibitory activity against Monoamine Oxidase B of Bovine liver in competitive inhibition assay at 25 degree C (pH=7.4)
[4] = target: T2, Amine oxidase [flavin-containing] B (Rattus norvegicus, UniProt P19643); assay: Competitive inhibition of Rat liver Monoamine Oxidase B at 37 degree C (pH= 7.4)
T2 sequence (P19643 whole entry): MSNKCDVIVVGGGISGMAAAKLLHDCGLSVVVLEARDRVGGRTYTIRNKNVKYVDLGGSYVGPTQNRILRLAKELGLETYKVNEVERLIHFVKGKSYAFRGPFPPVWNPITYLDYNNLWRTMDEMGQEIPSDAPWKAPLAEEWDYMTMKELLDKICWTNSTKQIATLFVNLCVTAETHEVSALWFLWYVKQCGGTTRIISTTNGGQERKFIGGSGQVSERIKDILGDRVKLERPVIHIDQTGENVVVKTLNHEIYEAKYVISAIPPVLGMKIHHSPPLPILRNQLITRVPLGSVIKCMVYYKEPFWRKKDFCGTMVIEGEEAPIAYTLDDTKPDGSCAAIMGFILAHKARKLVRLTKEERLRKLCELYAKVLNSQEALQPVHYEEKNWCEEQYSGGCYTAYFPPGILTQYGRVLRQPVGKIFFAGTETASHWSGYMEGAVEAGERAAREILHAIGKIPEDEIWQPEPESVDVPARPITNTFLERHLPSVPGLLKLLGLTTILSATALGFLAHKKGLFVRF

[5] = target: T2, Amine oxidase [flavin-containing] B; assay: Competitive inhibition of Rat liver Monoamine Oxidase B at 30 degree C (pH= 7.2)
Bos taurus = species on record: Bos taurus; assay: Competitive inhibition of Bovine liver MAO-B at […]; assay type: functional

Compound | pKi [2] | k2 [1] [min⁻¹] | pKi [3] | further results
CC=C=CCN(C)[C@H](C)c1ccccc1 (mixture of isomers) | 2.74 | – | – | kinact [1]: 0.00733 s⁻¹
CC=C=CCN(C)C (stereo in doubt; 1 (S)) | 4.00 | 0.29 | – | –
CC=C=CCN(C)Cc1ccccc1.O=C(O)C(=O)O (stereo in doubt; 2 (S)) | 3.09 | 0.16 | – | –
CC=C=CCN(C)[C@@H](C)c1ccccc1 (mixture of isomers) | 2.59 | 0.012 | – | –
CC=C=CCN(C)C (stereo in doubt; 1 (R)) | 4.23 | – | – | kinact [1]: 0.00367 s⁻¹
CN[C@H](C)c1ccccc1 | – | – | 3.20 | –
CC=C=CCN(C)[C@H](C)c1ccccc1 (stereo in doubt) | 3.14 | 0.61 | – | –
C[C@@H](N)c1ccccc1 | 3.72 | – | – | –
CN[C@@H]1CCCc2ccccc21 | – | – | 4.92 | –
C[C@H](N)Cc1ccccc1 [DEXTROAMPHETAMINE] | – | – | 3.52 | pKi [4]: 3.80; pKi [5]: 3.24
CN[C@H](C)Cc1ccccc1 | – | – | 3.10 | pKi [4]: 3.26
C[C@H](N)c1ccccc1 | – | – | 3.28 | pKi (Bos taurus): 3.82
CC=C=CCN(C)CCc1ccccc1 (stereo in doubt; 4 (S)) | 3.19 | 0.13 | – | –
CC=C=CCN(C)Cc1ccccc1.O=C(O)C(=O)O (stereo in doubt; 2 (R)) | 3.70 | 1 | – | –
CC=C=CCN(C)C[C@H](C)c1ccccc1 (mixture of isomers) | 3.74 | – | – | kinact [1]: 0.00015 s⁻¹
CC=C=CCN(C)[C@@H](C)c1ccccc1 (stereo in doubt) | 2.96 | – | – | kinact [1]: 0.000117 s⁻¹
CN[C@@H](C)c1ccccc1 | – | – | 2.80 | –
CC=C=CCN(C)CCc1ccccc1 (stereo in doubt; 4 (R)) | 3.37 | 0.99 | – | –
CC=C=CCN(C)[C@@H]1CCCc2ccccc21 (stereo in doubt) | 3.70 | 0.8 | – | –
CC=C=CCN(C)[C@H]1CCCc2ccccc21 (stereo in doubt) | 3.82 | 0.0006 | – | –
CC=C=CCN(C)[C@H]1CCCc2ccccc21 (mixture of isomers) | 3.82 | 0.012 | – | –
CC=C=CCN(C)C[C@@H](C)c1ccccc1 (mixture of isomers) | 3.16 | – | – | kinact [1]: 0.000117 s⁻¹
C[C@@H](N)Cc1ccccc1 [LEVAMFETAMINE] | – | – | 3.42 | pKi [4]: 3.74; pKi [5]: 3.12
CN[C@@H](C)Cc1ccccc1 [METHAMPHETAMINE] | – | – | 3.26 | pKi [4]: 3.57
CN[C@H]1CCCc2ccccc21 | – | – | 5.85 | –
CC=C=CCN(C)[C@@H]1CCCc2ccccc21 (mixture of isomers) | 3.60 | 0.13 | – | –

Reference: ChEMBL document CHEMBL1124175, “Stereoisomers of allenic amines as inactivators of monoamine oxidase type B. Stereochemical probes of the active site” (J Med Chem, 1988)
